# ChEMBL document CHEMBL1142516, “Design, synthesis, and structure-affinity relationships of novel series of sialosides as CD22-specific inhibitors” (J Med Chem, 2008)
# Key:
# B-cell receptor CD22 = target: T1, B-cell receptor CD22 (Homo sapiens, UniProt P20273); assay: Binding affinity to biotinylated human CD22-human IgG1 chimeric protein expressed in mouse J558LST6 cells by flow cytometry; assay type: cell-based
# T1 sequence (P20273 whole entry): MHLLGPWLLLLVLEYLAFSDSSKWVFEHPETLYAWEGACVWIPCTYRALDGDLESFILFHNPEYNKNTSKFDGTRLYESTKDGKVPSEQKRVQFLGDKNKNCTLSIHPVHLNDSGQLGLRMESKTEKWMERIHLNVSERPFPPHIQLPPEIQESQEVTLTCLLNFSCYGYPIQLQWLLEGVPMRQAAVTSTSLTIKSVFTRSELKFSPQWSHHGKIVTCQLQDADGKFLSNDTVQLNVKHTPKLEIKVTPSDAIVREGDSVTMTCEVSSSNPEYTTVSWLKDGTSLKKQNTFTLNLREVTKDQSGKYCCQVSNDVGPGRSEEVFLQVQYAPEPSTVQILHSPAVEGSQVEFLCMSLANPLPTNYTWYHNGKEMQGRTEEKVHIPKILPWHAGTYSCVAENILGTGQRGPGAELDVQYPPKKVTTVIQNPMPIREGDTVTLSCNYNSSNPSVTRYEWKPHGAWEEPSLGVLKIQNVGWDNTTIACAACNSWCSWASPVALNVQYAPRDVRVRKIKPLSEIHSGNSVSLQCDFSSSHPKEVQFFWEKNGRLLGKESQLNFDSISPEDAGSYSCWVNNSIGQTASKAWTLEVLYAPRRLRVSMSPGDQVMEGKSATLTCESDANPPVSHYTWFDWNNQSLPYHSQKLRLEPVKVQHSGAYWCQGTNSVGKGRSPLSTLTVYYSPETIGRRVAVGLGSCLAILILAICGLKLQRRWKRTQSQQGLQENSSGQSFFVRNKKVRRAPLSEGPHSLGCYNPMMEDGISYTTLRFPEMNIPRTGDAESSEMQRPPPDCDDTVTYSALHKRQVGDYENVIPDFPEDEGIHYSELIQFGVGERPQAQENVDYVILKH
# In short: (§1)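 IC50 from inhibition of CD22-Fc binding to alpha2,6-sialic acid on ST6GalI-transfected J558L mouse myeloma cells (J558LST6), incubated with CD22-Fc plus varied sialoside concentrations. Detection with Alexa Fluor 647-streptavidin, 30 min on ice, then flow cytometry. % binding = (A−B)/(C−B)×100 using MFI: A, sialoside sample; B, parent J558L; C, untreated J558LST6. IC50 taken as 50% binding inhibition; means of ≥3 independent determinations.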
# [1] = Binding affinity to biotinylated mouse CD22-human IgG1 chimeric protein expressed in mouse J558LST6 cells by flow cytometry; assay type: cell-based; in short: as §1
Structure (SMILES),IC50 (B-cell receptor CD22),IC50 [1]
COc1ccc(O[C@@H]2O[C@H](CO[C@]3(C(=O)O)C[C@H](O)[C@@H](NC(=O)CO)[C@H]([C@H](O)[C@H](O)CNC(=O)C(c4ccccc4)c4ccccc4)O3)[C@H](O)[C@H](O)[C@H]2O)cc1,8.85 µM,63.5 µM
COc1ccc(O[C@@H]2O[C@H](CO[C@]3(C(=O)O)C[C@H](O)[C@@H](NC(=O)CO)[C@H]([C@H](O)[C@H](O)CNC(=O)c4ccccc4)O3)[C@H](O)[C@H](O)[C@H]2O)cc1,125 µM,115 µM
COc1ccc(O[C@@H]2O[C@H](CO[C@]3(C(=O)O)C[C@H](O)[C@@H](NC(=O)CO)[C@H]([C@H](O)[C@H](O)CNCCCCc4ccc(-c5ccccc5)cc4)O3)[C@H](O)[C@H](O)[C@H]2O)cc1,6.22 µM,4.1 µM
COc1ccc(O[C@@H]2O[C@H](CO[C@]3(C(=O)O)C[C@H](O)[C@@H](NC(=O)CO)[C@H]([C@H](O)[C@H](O)CNCc4ccc(-c5ccc(C)cc5)cc4)O3)[C@H](O)[C@H](O)[C@H]2O)cc1,9.83 µM,27 µM
